Key:
[1] = Inhibition of HCV NS5B polymerase; design: species or system Hepacivirus hominis
[2] = Cytotoxicity against human MT4 cells after 96 hrs by MTT assay; format: cell-based
How it was run: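 Exponentially growing MT-4 cells seeded at 1×10^5 cells/mL in RPMI-1640 with 10% FBS and incubated with serial compound dilutions at 37 °C and 5% CO2. Viability measured by MTT after 96 h. CC50 by linear regression against untreated controls.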

[3] = test system: Human immunodeficiency virus 1; assay: Antiviral activity against HIV1 3B infected in human MT4 cells assessed as inhibition of virus-induced cytopathogenicity after 4 days by MTT assay; format: functional, organism-based; settings: Human immunodeficiency virus 1, 3B, MT4, 96 h
How it was run: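 MT-4 cells (1×10^4/well) in RPMI with serial compound dilutions, infected with HIV-1 IIIB at 100 CCID50 (m.o.i. 0.01). Viability measured by MTT after 4 days at 37 °C. EC50 for 50% protection from cytopathogenicity obtained by linear regression against untreated controls.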

[4] = Cytotoxicity against MDBK cells after 48 to 96 hrs by MTT assay; format: cell-based, Bos taurus; settings: cattle
How it was run: (§1)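 Mock-infected MDBK (6×10^5 cells/mL, MEM-E with 10% horse serum) or BHK (1×10^6 cells/mL, MEM-E with 10% FBS) cells incubated with serial compound dilutions at 37 °C and 5% CO2. Viability measured by MTT after 48–96 h. CC50 by linear regression against untreated controls.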

[5] = Antiviral activity against BVDV1 NADL ATCC VR-534 infected in MDBK cells assessed as inhibition of virus-induced cytopathogenicity after 3 to 4 days by MTT assay; format: functional, cell-based, Bovine viral diarrhea virus 1-NADL; settings: Bovine viral diarrhea virus isolates and strains, ATCC VR-534, MDBK
How it was run: (§2)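 BHK (5×10^4/well) or MDBK (3×10^4/well) cells grown to confluent monolayers overnight, infected at m.o.i. 0.01 in maintenance MEM-Earl with 0.5% inactivated FBS. Serially diluted compounds added after 1 h. Viability read by MTT after 3–4 days at 37 °C. Values are expressed as % of untreated controls, and EC50 is derived by linear regression. Duplicate samples.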

[6] = Cytotoxicity against BHK21 cells by MTT assay; format: cell-based, Mesocricetus auratus; settings: hamster, BHK-21 cells; how it was run: as §1
[7] = test system: Yellow fever virus; assay: Antiviral activity against Yellow fever virus 17D infected in BHK21 cells assessed as inhibition of virus-induced cytopathogenicity after 3 to 4 days by MTT assay; format: functional, cell-based; settings: BHK-21
[8] = test system: Mammalian orthoreovirus 1; assay: Antiviral activity against Reovirus 1 3651 ATCC VR-214 infected in BHK21 cells assessed as inhibition of virus-induced cytopathogenicity after 3 to 4 days by MTT assay; format: functional, organism-based; settings: Mammalian orthoreovirus 1, 3651 ATCC VR-214, BHK-21; how it was run: as §2
[9] = Cytotoxicity against african green monkey Vero 76 cells after 48 to 96 hrs by MTT assay; format: cell-based; settings: chlorocebus sabaeus
[10] = test system: Coxsackievirus B5; assay: Antiviral activity against Coxsackie virus type B5 Ohio-1 ATCC VR-29 infected in african green monkey Vero-76 cells assessed as reduction in viral plaque after 3 days by crystal violet staining; format: functional, organism-based; settings: Enterovirus B, Ohio-1 ATCC VR-29, Vero 76, 72 h
How it was run: (§3)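 Vero-76 monolayers (2×10^5 cells/well) infected for 2 h at 50–100 PFU/well. Unadsorbed virus removed. D-MEM with 1% inactivated FBS, 0.75% methylcellulose and serial compound dilutions added. Incubation at 37 °C for 3 days (CVB-5, HSV-1) or 5 days (RSV). Fixed and stained with 50% ethanol/0.8% crystal violet, then plaques counted. EC50 by linear regression versus untreated controls.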

[11] = test system: Poliovirus 1; assay: Antiviral activity against Polio virus type 1 strain sabin ATCC VR-1562 infected in african green monkey Vero-76 cells assessed as reduction in viral plaque after 2 days by crystal violet staining; format: functional, cell-based, Human poliovirus 1 strain Sabin; settings: Enterovirus C, ATCC VR-1562, Vero 76, 48 h
[12] = Antiviral activity against Human respiratory syncytial virus A2 ATCC VR-1540 infected in african green monkey Vero-76 cells assessed as reduction in viral plaque after 5 days by crystal violet staining; format: functional, cell-based; settings: ATCC VR-1540, Vero 76, 120 h; how it was run: as §3
[13] = test system: Vesicular stomatitis Indiana virus; assay: Antiviral activity against Vesicular stomatitis virus indiana ATCC VR-1540 infected in african green monkey Vero-76 cells assessed as reduction in viral plaque after 2 days by crystal violet staining; format: functional, organism-based; settings: ATCC VR-1540, Vero 76, 48 h
[14] = test system: Vaccinia virus; assay: Antiviral activity against Vaccinia virus Elstree-Lister ATCC VR-1549 infected in african green monkey Vero-76 cells assessed as reduction in viral plaque after 3 days by crystal violet staining; format: functional, organism-based; settings: Orthopoxvirus vaccinia, Elstree-Lister ATCC VR-1549, Vero 76, 72 h
[15] = test system: Human alphaherpesvirus 1; assay: Antiviral activity against Herpes simplex virus type 1 KOS ATCC VR-1493 infected in african green monkey Vero-76 cells assessed as reduction in viral plaque after 3 days by crystal violet staining; format: functional, organism-based; settings: Human alphaherpesvirus 1, KOS ATCC VR1493, Vero 76, 72 h; how it was run: as §3
[16] = test system: Coxsackievirus B2; assay: Antiviral activity against Coxsackie virus type B2; format: functional, organism-based; settings: Enterovirus B
[17] = Cytotoxicity against human GS4.1 cells assessed as decrease in cell viability by Cell Titer glo assay; format: cell-based
[18] = test system: Hepatitis C virus; assay: Antiviral activity against Hepatitis C virus genotype 1b infected in human GS4.1 cells assessed as inhibition of viral replication after 72 hrs by ELISA; format: functional, organism-based, Hepacivirus hominis
How it was run: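 Huh-7 cells carrying the genotype 1b replicon (GS4.1) seeded at 7.5×10^3/well with two-fold serial dilutions, top 75 µM, for 72 h at 37 °C. Cells fixed in acetone–methanol. NS4A quantified by ELISA with anti-NS4A antibody A-236, peroxidase conjugate and o-phenylenediamine, read at 492 nm. EC50 from four-parameter sigmoidal fit. Replicon-free Huh-7 served as negative control.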

SMILES | IC50 [1] | CC50 at 96 h [2] | EC50 [3] | CC50 [4] | EC50 [5] | CC50 [6] | EC50 [7] | EC50 [8] | CC50 [9] | EC50 [10] | EC50 [11] | EC50 [12] | EC50 [13] | EC50 [14] | EC50 [15] | EC50 [16] | CC50 [17] | EC50 [18]
O=C(O)c1ccc2c(c1)nc(-c1ccccn1)n2C1CCCCC1 | 4.3 µM | – | – | – | – | – | – | – | – | – | – | – | – | – | – | – | – | –
C/C(=N\NC(N)=S)c1ccc2[nH]c(-c3ccoc3)nc2c1 | – | 86 µM | > 86 µM | > 100 µM | 8 µM | > 100 µM | > 100 µM | > 100 µM | 100 µM | > 100 µM | 100 µM | > 100 µM | > 100 µM | > 100 µM | > 100 µM | – | – | –
CC(=O)c1ccc2c(c1)nc(-c1ccc(C(F)(F)F)cc1)n2C1CCCCC1 | – | 41 µM | > 41 µM | 52 µM | 23 µM | 33 µM | > 33 µM | > 33 µM | 35 µM | > 35 µM | > 35 µM | 20 µM | > 35 µM | > 35 µM | > 35 µM | – | – | –
COc1ccc(-c2nc3cc(C(C)O)ccc3[nH]2)cc1 (centres undefined) | – | ≥ 100 µM | > 100 µM | > 100 µM | > 100 µM | > 100 µM | > 100 µM | > 100 µM | > 100 µM | > 100 µM | > 100 µM | > 100 µM | > 100 µM | > 100 µM | > 100 µM | – | – | –
COc1ccc(-c2nc3cc(C(C)=O)ccc3n2C2CCCCC2)cc1 | – | 27 µM | > 27 µM | > 100 µM | 21 µM | > 100 µM | 13.4 µM | > 100 µM | 30 µM | > 30 µM | > 30 µM | > 30 µM | > 30 µM | > 30 µM | > 30 µM | – | – | –
CC(=O)c1ccc2c(c1)nc(-c1ccccc1)n2C1CCCCC1 | – | 37 µM | > 37 µM | > 100 µM | 60 µM | 100 µM | 13.2 µM | > 100 µM | 80 µM | > 80 µM | > 80 µM | 25 µM | > 80 µM | > 80 µM | > 80 µM | – | – | –
COc1ccc(-c2nc3cc(/C(C)=N/O)ccc3[nH]2)c(OC)c1 | – | ≥ 100 µM | > 100 µM | > 100 µM | 17 µM | > 100 µM | > 100 µM | > 100 µM | > 100 µM | 43 µM | > 100 µM | > 100 µM | > 100 µM | > 100 µM | > 100 µM | – | – | –
COc1ccc(-c2nc3cc(C(C)=O)ccc3[nH]2)c(OC)c1OC | – | > 100 µM | > 100 µM | > 100 µM | > 100 µM | > 100 µM | > 100 µM | > 100 µM | > 100 µM | > 100 µM | > 100 µM | > 100 µM | > 100 µM | > 100 µM | > 100 µM | – | – | –
COc1ccc(-c2nc3cc(C(C)O)ccc3[nH]2)c(OC)c1 (centres undefined) | – | ≥ 100 µM | > 100 µM | > 100 µM | > 100 µM | > 100 µM | > 100 µM | > 100 µM | > 100 µM | > 100 µM | > 100 µM | > 100 µM | > 100 µM | > 100 µM | > 100 µM | – | – | –
C/C(=N\NC(N)=S)c1ccc2c(c1)nc(-c1ccccc1)n2C1CCCCC1 | – | 20 µM | 10 µM | 24 µM | 4.5 µM | 38 µM | 9 µM | > 38 µM | 20 µM | > 20 µM | > 20 µM | > 20 µM | > 20 µM | > 20 µM | > 20 µM | – | – | –
Nc1ccc(/C=C/c2nc3ccccc3[nH]2)cc1 | – | – | – | – | – | – | – | – | – | – | – | – | – | – | – | 7 µM | – | –
CC(=O)c1ccc2[nH]c(-c3ccc(-c4ccc([N+](=O)[O-])cc4)cc3)nc2c1 | – | – | – | – | – | – | 0.5 µM | – | – | – | – | – | – | – | – | 1 µM | – | –
O=C(O)c1ccc2c(c1)nc(-c1ccoc1)n2C1CCCCC1 | 1.6 µM | – | – | – | – | – | – | – | – | – | – | – | – | – | – | – | – | –
C/C(=N\NC(N)=S)c1ccc2c(c1)nc(-c1ccc(Cl)cc1)n2C1CCCCC1 | – | 17 µM | ≥ 17 µM | > 100 µM | > 100 µM | > 100 µM | > 100 µM | > 100 µM | > 100 µM | > 100 µM | > 100 µM | > 100 µM | > 100 µM | > 100 µM | > 100 µM | – | – | –
C/C(=N\NC(N)=S)c1ccc2c(c1)nc(-c1ccc(C(F)(F)F)cc1)n2C1CCCCC1 | – | 30 µM | ≥ 30 µM | > 100 µM | > 100 µM | > 100 µM | > 100 µM | > 100 µM | > 100 µM | > 100 µM | > 100 µM | > 100 µM | > 100 µM | > 100 µM | > 100 µM | – | – | –
Nc1ccc(/C=C/c2nc3cc(Cl)ccc3[nH]2)cc1 | – | – | – | – | – | – | – | – | – | – | – | – | – | – | – | 7 µM | – | –
COc1ccc(-c2nc3cc(/C(C)=N/NC(N)=S)ccc3[nH]2)c(OC)c1 | – | 72 µM | > 72 µM | > 100 µM | 0.8 µM | 28 µM | > 28 µM | > 28 µM | > 100 µM | > 100 µM | > 100 µM | > 100 µM | > 100 µM | – | > 100 µM | – | 11.3 µM | 1.11 µM
CC(=O)c1ccc2c(c1)nc(-c1ccc(Cl)cc1)n2C1CCCCC1 | – | 58 µM | > 58 µM | > 100 µM | 23 µM | > 100 µM | > 100 µM | > 100 µM | > 100 µM | > 100 µM | > 100 µM | > 100 µM | > 100 µM | > 100 µM | > 100 µM | – | – | –

Source: ChEMBL document CHEMBL2034874, “5-acetyl-2-arylbenzimidazoles as antiviral agents. Part 4” (Eur J Med Chem, 2012)
